The labels stand for the following.
B1: tRNA (parent)
chain: GUUCCGUUGGCGUAAUGGUAACGCGUCUCCCUCCUAAGGAGAAGACUGCGGGUUCGAGUCCCGUACGGAACG

The values below come from the RNAGym collection of RNA variant scans (doi:10.1038/s41586-018-0170-7).

The variants in the data set derive from B1. Put plainly: yeast fitness, log relative to wild type (ln ratio); higher = fitter; tRNA-Arg(CCU), competitive growth, 37 C, 1 M NaCl. Summed up:
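A combinatorial tRNA-Arg(CCU) variant library was carried on a HIS3 centromeric plasmid in BY4742 lacking the chromosomal gene, from two independent transformations. Pools grew 4 generations in SC-HIS at 30 °C, then ~6.5 generations (~26.5 h) in SC-HIS 1M NaCl at 37 °C, with three outputs per input. Variants were counted by 125 bp paired-end Illumina sequencing. Fitness is ln of each genotype's generations (OD-scaled log2 output/input frequency, inverse-variance weighted across replicates) over the wild-type's.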
Regarding G1A U2G G6U C27U C46U C66U A69G A70G, the “yeast fitness (ln)” value was -0.308. The value for G1A U2C G6A C27U C46U A70G was -0.0476. To G1A C27U A43C C66U A70U C71U belongs -0.51; to G6A A70G, -0.194; to U2C C27U C46U A69G A70G C71U, -0.0348. To G1A U2C G6U C27U A43C C46U A69G A70U belongs -0.183; to U2G C66U A69G A70U, -0.285; to G1A U2C G6U A43C C46U C66U A69G A70G C71U, -0.201.

For the variant G1A G6A C46U A69G C71U, the “yeast fitness (ln)” value was -0.252. The value for U2C G6A C27U A43C C46U A69G A70U C71U was -0.359; that for U2G G6U C46U C66A A70G was -0.0357; that for U2G G6A C27U A43C C66A A69G A70U was -0.301. To U2G G6A C27U A43C C66A A69G A70G belongs -0.368. The value for G1A G6A C27U A70U C71U was -0.23. Take G6A C27U A43C C66A A70G: the “yeast fitness (ln)” value was -0.337.

For the variant U2C G6A, the “yeast fitness (ln)” value was 0.0247.

For G1A U2G C66A A70U C71U, the “yeast fitness (ln)” value is -0.146. The value for G6A C66U A69G was -0.0231; that for G1A U2C G6A C46U C66U A70G was -0.0233; that for G1A G6U C66A A69G A70U was -0.0798. To G1A U2G G6U A43C A69G A70G C71U belongs -0.439.

Take G1A U2G C27U C46U C66U A69G A70G: the “yeast fitness (ln)” value was -0.231.

For the variant U2C C66A A70G, the “yeast fitness (ln)” value is -0.11. The value for U2C G6U C27U A43C C46U C66A A69G A70G C71U was -0.0738; that for C27U A69G A70U was -0.206; that for U2C G6A A43C C66U was -0.121.

Turning to U2G G6U C66A, the “yeast fitness (ln)” value is -0.0885. In the case of G1A U2G A43C C46U C66U A69G A70G C71U, the “yeast fitness (ln)” value is -0.323. To G1A U2G C66U A69G A70U C71U belongs -0.435; to A43C C46U C66A A70G C71U, -0.0713.

On to G1A U2G G6A A43C C46U C66A A70U, for which the “yeast fitness (ln)” value was -0.191.

Regarding U2C G6U C27U A43C, the “yeast fitness (ln)” value is -0.0819. As for U2G C66U A70G C71U, the “yeast fitness (ln)” value was -0.121. The value for U2C G6A C46U C66U A69G C71U was -0.183; that for U2G G6A C27U A43C C46U C66U C71U was -0.282.

For the variant G1A G6U C27U A43C A70G, the “yeast fitness (ln)” value was -0.439.

Consider G6U C27U A43C C66A A69G A70U C71U, for which the “yeast fitness (ln)” value was -0.389. To U2G A43C C66U A70U belongs -0.268; to G6U C27U C46U A70U, -0.167. To G1A G6U C27U A43C C66U A69G A70U C71U belongs -0.435; to G1A G6A C46U C66A A70U C71U, -0.15; to G1A G6A C27U A43C C46U A69G C71U, -0.268. On to G1A U2G C27U A43C C46U C66A C71U, for which the “yeast fitness (ln)” value was -0.254.

Regarding G1A U2C G6U C27U C66U A70U, the “yeast fitness (ln)” value was -0.176. To U2G G6U A69G A70U belongs -0.151; to U2C G6U A70U, -0.0726. To G6U C27U A43C C66A belongs -0.0198; to U2C G6A C46U A70G, 0.00625. To G1A G6A C27U A43C C46U belongs -0.233; to G1A U2G G6A C27U C71U, -0.263. Take U2G A43C C46U A70G: the “yeast fitness (ln)” value was -0.0614. Turning to C27U A43C C46U C66U A69G C71U, the “yeast fitness (ln)” value was -0.361.

For G1A U2C G6U C27U C66A A70G, the “yeast fitness (ln)” value was -0.141. The value for G1A U2G A43C C46U A70G was -0.114; that for G6A A43C C46U C66A A70G C71U was -0.286; that for U2C G6A C46U A69G A70G was -0.0375. To G1A U2G G6A C27U C46U C66U A69G A70U belongs -0.219. To G1A C27U A43C C46U C66A A70G belongs -0.248; to G1A C66U A69G A70U C71U, -0.364. On to G1A U2C C46U C66U C71U, for which the “yeast fitness (ln)” value is -0.119.

With G1A C27U A43C A69G C71U, the “yeast fitness (ln)” value is -0.318.

Consider U2C C46U A69G, for which the “yeast fitness (ln)” value was -0.0478. In the case of C27U C46U C66A A69G A70G C71U, the “yeast fitness (ln)” value is -0.156.

In the case of G1A G6U A69G A70U C71U, the “yeast fitness (ln)” value was -0.407.

As to U2G G6A A43C A69G C71U, the “yeast fitness (ln)” value was -0.364.

For the variant G1A U2G G6A A43C C46U C66U A69G A70G, the “yeast fitness (ln)” value is -0.275. For G6U C27U A43C C66U A70U C71U, the “yeast fitness (ln)” value is -0.372. The value for G1A U2C C46U C66A A70G C71U was -0.124; that for U2C A43C C71U was -0.168. Consider G1A U2C A43C, for which the “yeast fitness (ln)” value is -0.0267.

Turning to G1A U2G G6U C27U A43C C46U C66A A69G A70G C71U, the “yeast fitness (ln)” value is -0.337.

Consider A43C, for which the “yeast fitness (ln)” value worked out at 0.000879. To C27U A43C C46U C66A A70G belongs -0.0609; to G1A U2C C27U C46U C66U C71U, -0.124. For the variant G6U A43C C46U A70G, the “yeast fitness (ln)” value was -0.164. The value for G1A G6A C27U A43C A70U was -0.3; that for U2G G6U C27U C46U C66A A70U C71U was -0.143; that for G1A U2G A43C C46U C66U A70G was -0.22.

As for C27U C46U C66U A69G C71U, the “yeast fitness (ln)” value is -0.286. To G6A C27U A43C C46U C66A A69G A70U C71U belongs -0.471. To U2G G6A C27U C66U A69G A70U belongs -0.0719. The value for G1A C27U A43C A69G A70G C71U was -0.299; that for U2G G6U C46U A69G C71U was -0.129.
